Assay results published in ChEMBL document CHEMBL4819107, “Substituted N-(4-amino-2-chlorophenyl)-5-chloro-2-hydroxybenzamide analogues potently inhibit respiratory syncytial virus (RSV) replication and RSV infection-associated inflammatory responses” (Bioorg Med Chem, 2021).
The source made the active and inactive calls. The rule behind the calls is not given here.

Legend:
[1] = test system: Respiratory syncytial virus; assay: Antiviral activity against RSV infected in human A549 cells assessed as reduction in viral titer at 10 uM incubated for 15 hrs by immunostaining analysis; assay type: functional
Method in brief: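 RSV long strain (propagated in HEp-2, sucrose-gradient purified) infected A549 cells at MOI 1 for 2 h. Inoculum removed, then compound at 10 μM for 15 h. Progeny virus titred by immunostaining in HEp-2 cells with biotin-conjugated goat anti-RSV antibody. Log reduction = log10 mean titer of vehicle-treated cells minus log10 mean titer with compound.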

A549 [2] = assay: Antiinflammatory activity against in human A549 cells assessed as reduction in RSV-induced NF-kappaB mRNA expression at 10 uM incubated for 4 hrs by qRT-PCR analysis; assay type: functional, cell-based
A549 [3] = assay: Cytotoxicity against human A549 cells assessed as reduction in cell viability incubated for 15 hrs by trypan blue assay; conditions: a549, 15 h
A549 [4] = assay: Antiinflammatory activity against in human A549 cells transfected with NF-kappaB-Luc assessed as reduction in RSV-induced NF-kappaB activation at 10 uM incubated for 15 hrs by luciferase reporter gene assay; assay type: functional, cell-based
Method in brief: (§1)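 A549 cells transfected in triplicate with luciferase plasmids, either NF-κB-Luc or IRF-3-site reporters. At 20 h post-transfection, infected with RSV (MOI 1). Virus removed at 2 h, then 10 μM compound added for 15 h. Cells then harvested and lysed for luciferase activity.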

A549 [5] = assay: Antiinflammatory activity against in human A549 cells transfected with PRDIII-I-Luc and IRF-3-Luc assessed as reduction in RSV-induced IRF3 activation at 10 uM incubated for 15 hrs by luciferase reporter gene assay; assay type: functional, cell-based; method in brief: as §1
A549 [6] = assay: Antiinflammatory activity against in human A549 cells assessed as reduction in RSV-induced IRF3 mRNA expression at 10 uM incubated for 4 hrs by qRT-PCR analysis; assay type: functional, cell-based
SAEC [7] = assay: Antiinflammatory activity against in human SAEC cells assessed as reduction in RSV-induced TNF-alpha production at 10 uM incubated for 4 hrs by immunoassay; assay type: functional, cell-based
Method in brief: (§2)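 Primary small airway epithelial cells infected with RSV long strain at MOI 5. Virus removed at 2 h, then 10 μM compound added. Supernatant collected 4 h post-treatment. Cytokines/chemokines quantified with a multiplex human profiling bead kit (Bio-Plex).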

[8] = test system: Respiratory syncytial virus; assay: Antiviral activity against RSV infected in human A549 cells assessed as reduction in viral RNA at 10 uM measured upto 24 hrs by qRT-PCR analysis; assay type: functional, organism-based; conditions: time hrs <=24
Method in brief: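 A549 cells infected with RSV (MOI 1), then given 10 μM compound. RSV genome copies in cells quantified by RT-qPCR at 6, 15 and 24 h post-treatment. A fusion inhibitor served as a reference control.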

[9] = test system: Respiratory syncytial virus; assay: Antiviral activity against RSV infected in human A549 cells assessed as reduction in viral genome copies at 10 uM measured after 15 hrs by RT-qPCR analysis
SAEC [10] = assay: Antiinflammatory activity against in human SAEC cells assessed as reduction in RSV-induced IL-6 production at 10 uM incubated for 4 hrs by immunoassay; assay type: functional, cell-based; method in brief: as §2
SAEC [11] = assay: Antiinflammatory activity against in human SAEC cells assessed as reduction in RSV-induced MIP-1beta production at 10 uM incubated for 4 hrs by immunoassay; assay type: functional, cell-based; method in brief: as §2

Structure (SMILES)	log(activity) [1]	CC50 (A549 [3]) [µM]	further results
Nc1ccc(NC(=O)c2cc(Cl)ccc2O)c(Cl)c1	-0.01	–	–
O=C(Nc1ccc(N2CCOCC2)cc1Cl)c1cc(Cl)ccc1O	1.74	89.9	inhibition (A549 [2]): Active; inhibition (A549 [4]): Active; inhibition (A549 [5]): Active; inhibition (A549 [6]): Active
O=C(Nc1ccc(NC2CCCC2)cc1Cl)c1cc(Cl)ccc1O	1.44	–	–
O=C(Nc1ccc(NCC2CCNCC2)cc1Cl)c1cc(Cl)ccc1O	-0.07	–	–
CCCCCCC(C)Nc1ccc(NC(=O)c2cc(Cl)ccc2O)c(Cl)c1 (centres undefined)	1.16	18.6	–
O=C(Nc1ccc(NCC2CCCC2)cc1Cl)c1cc(Cl)ccc1O	1.42	141	–
CCCN(CCC)c1ccc(NC(=O)c2cc(Cl)ccc2O)c(Cl)c1	1.91	323	inhibition (A549 [2]): Active; inhibition (A549 [4]): Active; inhibition (SAEC [7]): Active; inhibition (A549 [5]): Active; inhibition (A549 [6]): Active
O=C(Nc1ccc(NCc2ccccc2)cc1Cl)c1cc(Cl)ccc1O	1.53	81.3	–
CC(C)(C)OC(=O)N1CCC(CNc2ccc(NC(=O)c3cc(Cl)ccc3O)c(Cl)c2)CC1	1.53	–	–
CS(=O)(=O)CCCn1c(Cn2c(=O)n(CC(F)(F)F)c3ccncc32)cc2cc(Cl)ccc21	–	–	inhibition [8]: Active; inhibition [9]: inactive
O=C(Nc1ccc(NCc2cccnc2)cc1Cl)c1cc(Cl)ccc1O	0.54	–	inhibition (A549 [2]): inactive; inhibition (A549 [4]): inactive; inhibition (SAEC [7]): inactive; inhibition (A549 [5]): inactive; inhibition (SAEC [10]): inactive; inhibition (SAEC [11]): inactive; inhibition (A549 [6]): inactive
CC(=O)Nc1ccc(NC(=O)c2cc(Cl)ccc2O)c(Cl)c1	0.09	–	–
CCCC(C)(C)Nc1ccc(NC(=O)c2cc(Cl)ccc2O)c(Cl)c1	1.81	23.7	–
O=C(Nc1ccc(NCCCO)cc1Cl)c1cc(Cl)ccc1O	-0.16	–	–
CC(C)Nc1ccc(NC(=O)c2cc(Cl)ccc2O)c(Cl)c1	1.88	82.7	inhibition (A549 [2]): Active; inhibition (A549 [4]): Active; inhibition (A549 [5]): Active; inhibition (A549 [6]): Active
CCCNc1ccc(NC(=O)c2cc(Cl)ccc2O)c(Cl)c1	1.82	69.7	inhibition (A549 [2]): Active; inhibition (A549 [4]): Active; inhibition (A549 [5]): Active; inhibition (SAEC [11]): Active; inhibition (A549 [6]): Active
O=C(Nc1ccc(N2CCCC2)cc1Cl)c1cc(Cl)ccc1O	1.51	–	–
O=C(Nc1ccc(NCc2cc(C(F)(F)F)cc(C(F)(F)F)c2)cc1Cl)c1cc(Cl)ccc1O	2.59	22.9	–
O=C(Nc1ccc(NCc2ccc(F)cc2)cc1Cl)c1cc(Cl)ccc1O	1.54	–	–
